Reference: paper PMC12669303 (Clinical Drug Investigation, 2025)
Where two headings read alike, the source gives them in different places. Marks after values point to notes of the source that are not given here.

Legend:
[1] = Safety and tolerability: treatment-emergent adverse events; assay type: in vivo, human (healthy Chinese adults)
Summary of the method: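 Oral tablets were given fasted to three cohorts: 1 mg single (n=8), 4 mg single then 7-day once-daily (n=10), and 10 mg single (n=8). Safety covered TEAEs, hematology, blood chemistry, urinalysis, vital signs, weight, 12-lead ECG and physical examination. AEs were coded with MedDRA v25.0. The safety set was subjects with ≥ 1 dose and ≥ 1 postdose assessment, reported as n (%).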

[2] = Single oral dose pharmacokinetics of dotinurad in plasma, phase 1 study; assay type: in vivo, human (healthy Chinese adults); conditions: for Vd/F / half-life / AUC(0-inf) / Cmax / Tmax: human, plasma
Summary of the method: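 Healthy nonsmoking Chinese adults (18–45 y, weight ≥ 50 kg) took a single oral tablet dose (1 mg n=8, 4 mg n=10, 10 mg n=8) on Day 1 after a 10-h fast. Plasma was sampled 0–48 h, separated at 2000 g for 10 min at 4 °C, and stored at −80 °C. Samples had solid-phase pretreatment, then LC-MS/MS (LOQ 1 ng/mL). Noncompartmental parameters are mean ± SD, tmax median (min–max).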

[3] = Multiple once-daily oral dose pharmacokinetics of dotinurad in plasma; assay type: in vivo, human (healthy Chinese adults)
Summary of the method: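 In the 4-mg cohort (n=10, screening serum urate ≥ 5.5 mg/dL), a single Day 1 dose was followed by a 3-day washout. The test compound was then given orally once daily on Days 4–10, each morning after a 10-h fast. Plasma sampled 0–72 h after the Day 10 dose was assayed by LC-MS/MS (LOQ 1 ng/mL). Parameters are noncompartmental, with accumulation relative to Day 1. Mean ± SD; tss,max median (min–max).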

serum urate = conditions: Chinese patients with gout, cited from earlier work
[4] = Cohort A, 1 mg single dose, N = 8
[5] = Cohort A, 1 mg single dose, N = 8, determined as drug-related TEAE
[6] = Cohort B, 4 mg single and multiple doses, N = 10
[7] = Cohort C, 10 mg single dose, N = 8
[8] = 4 mg once daily for 7 days, Day 10, N = 10, mean ± SD
[9] = 4 mg once daily for 7 days, Day 10 vs Day 1, N = 10, mean ± SD

## O=C(c1cc(Cl)c(O)c(Cl)c1)N1CS(=O)(=O)c2ccccc21 [Dotinurad]
[1]; 1, 4 and 10 mg cohorts
  dose dependence of TEAEs: No dose-dependent TEAEs were observed
[1]; [4]
  Number of subjects with at least one TEAE, any severity: 2 (25.0) n (%)
  Number of subjects with at least one TEAE, mild: 2 (25.0) n (%)
  Number of subjects with at least one TEAE, moderate: 0 n (%)
  Number of subjects with at least one TEAE, severe: 0 n (%)
  TEAE: Blood bilirubin increased (mild): 0 n (%)
  TEAE: Body temperature increased (mild): 0 n (%)
[1]; [5]
  TEAE: Alanine aminotransferase increased (mild): 1 (12.5)^a n (%)
  TEAE: Blood triglycerides increased (mild): 1 (12.5)^a n (%)
[1]; [6]
  Number of subjects with at least one TEAE, any severity: 2 (20.0) n (%)
  Number of subjects with at least one TEAE, mild: 2 (20.0) n (%)
  Number of subjects with at least one TEAE, moderate: 0 n (%)
  Number of subjects with at least one TEAE, severe: 0 n (%)
  TEAE: Alanine aminotransferase increased (mild): 0 n (%)
  TEAE: Blood bilirubin increased (mild): 1 (10.0) n (%)
  TEAE: Blood triglycerides increased (mild): 0 n (%)
  TEAE: Body temperature increased (mild): 1 (10.0) n (%)
[1]; [7]
  Number of subjects with at least one TEAE, any severity: 0 n (%)
  Number of subjects with at least one TEAE, mild: 0 n (%)
  Number of subjects with at least one TEAE, moderate: 0 n (%)
  Number of subjects with at least one TEAE, severe: 0 n (%)
  TEAE: Alanine aminotransferase increased (mild): 0 n (%)
  TEAE: Blood bilirubin increased (mild): 0 n (%)
  TEAE: Blood triglycerides increased (mild): 0 n (%)
  TEAE: Body temperature increased (mild): 0 n (%)
[1]; Total, all cohorts, N = 26
  Number of subjects with at least one TEAE, any severity: 4 (15.4) n (%)
  Number of subjects with at least one TEAE, mild: 4 (15.4) n (%)
  Number of subjects with at least one TEAE, moderate: 0 n (%)
  Number of subjects with at least one TEAE, severe: 0 n (%)
  TEAE: Alanine aminotransferase increased (mild): 1 (3.8) n (%)
  TEAE: Blood bilirubin increased (mild): 1 (3.8) n (%)
  TEAE: Blood triglycerides increased (mild): 1 (3.8) n (%)
  TEAE: Body temperature increased (mild): 1 (3.8) n (%)
[1]; all cohorts
  severity and outcome of TEAEs: All the TEAEs were mild and resolved without any treatment
[1]; all cohorts, 1–10 mg
  fatal TEAE, serious TEAE, or TEAE leading to discontinuation of study drug: No fatal TEAE, serious TEAE, or TEAE leading to discontinuation of study drug was reported
[1]; all cohorts, 4 of 26 subjects
  subjects who experienced at least 1 TEAE: 15.4%
[1]; single and multiple doses of 4 mg (Cohort B), 2/10 subjects
  subjects who experienced at least 1 TEAE: 20.0%
[1]; single dose 1 mg (Cohort A), 2/8 subjects
  subjects who experienced at least 1 TEAE: 25.0%
[2]; across single oral doses of 1, 4 and 10 mg
  time at which mean plasma concentration reached maximum: 3.00 to 3.50 h
[2]; across the single-dose range of 1–10 mg
  CL/F: 0.757 to 0.834 L/h
[2]; oral
  Vd/F: 11.1 to 11.7 L
  half-life: ~10 h
[2]; po, 1 mg
  AUC(0-inf): 1360 ± 288 ng·h/mL
  Cmax: 104 ± 18.5 ng/mL
  Tmax: 3.5 h
  Vd/F: 11.1 ± 2.06 L
  half-life: 10.1 ± 1.26 h
[2]; po, 4 mg
  AUC(0-inf): 4890 ± 683 ng·h/mL
  Cmax: 365 ± 35.2 ng/mL
  Tmax: 3 h
  Vd/F: 11.7 ± 1.12 L
[2]; po, 10 mg
  AUC(0-inf): 13600 ± 2480 ng·h/mL
  Cmax: 964 ± 101 ng/mL
  Tmax: 3 h
  Vd/F: 11.6 ± 1.1 L
  half-life: 10.9 ± 1.53 h
[2]; single oral dose 1 mg, fasted, Cohort A, N = 8, mean ± SD
  CL/F: 0.764 ± 0.147 L/h
[2]; single oral dose 4 mg, fasted, Cohort B Day 1, N = 10, mean ± SD
  CL/F: 0.834 ± 0.130 L/h
[2]; single oral dose 10 mg, fasted, Cohort C, N = 8, mean ± SD
  CL/F: 0.757 ± 0.134 L/h
[2]; within 48 h after single oral doses of 1 to 10 mg
  mean plasma concentration relative to the corresponding maximum concentration: below 10%
[3]; [8]
  CLss/F: 0.923 ± 0.183 L/h
  Css,av: 186 ± 31.8 ng/mL
  Css,max: 397 ± 69.4 ng/mL
  Css,min: 65.4 ± 22.1 ng/mL
[3]; 4 mg once daily for 7 days, Day 10, N = 10, median (min–max)
  tss,max: 3.00 (2.00–6.00) h
[3]; [9]
  Rac(AUC0–24h) accumulation ratio: 1.13 ± 0.121
  Rac(Cmax) accumulation ratio: 1.09 ± 0.185
[3]; human, plasma, oral, 4 mg
  AUC: 4470 ± 762 ng·h/mL
  Vd/F: 13.2 ± 1.64 L
  half-life: 10.1 ± 1.72 h
[3]; within 72 h after Day 10 dose, 4 mg once daily for 7 days
  mean plasma concentration relative to the corresponding maximum concentration: below 1%
Serum urate; 2 mg, Week 12
  reduction of serum urate: 37.9%
Serum urate; 4 mg, Week 24
  reduction of serum urate: 45.9%
